Test system: Salmonella typhimurium
Assay: Mutagenicity in Salmonella typhimurium strain TA92 assessed as number of bacterial revertants after 2 days by Ames test in presence of rat liver S9 fraction
Assay type: toxicity, organism-based
Conditions: salmonella enterica subsp. enterica serovar typhimurium, s9, 48 h
Method in brief: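 S. typhimurium TA92 (hisG46, pKM101) grown 12-16 h at 37 °C in nutrient broth (~10⁹ cells/mL). S-9 from livers of Aroclor 1254-induced female Sprague-Dawley rats (500 mg/kg ip, 5 days before sacrifice). Compound in Me₂SO, bacteria and S-9 mix preincubated 20 min at 30 °C, then plated in histidine/biotin top agar and incubated 2 days at 37 °C. Revertants were hand counted, with spontaneous control revertants subtracted. Triplicates were run. The end point was 30 revertants/10⁸ bacteria, interpolated to give log 1/C.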

Compared with `CCCCN(C)/N=N/c1ccc(C(N)=O)cc1`, `CN(C)/N=N/c1ccc(C(N)=O)cc1` is lower in “log(1/C)” value: 5.41 for the first, 4.04 for the second.

Compared with `CN(C)/N=N/c1ccccc1`, `CN(C)/N=N/c1ccc(-c2ccccc2)cc1` is higher in “log(1/C)” value: 5.32 for the first, 7.67 for the second.

Going from `CN(C)/N=N/c1ccc(S(N)(=O)=O)cc1` to `Cc1ccc(/N=N/N(C)C)cc1`, the “log(1/C)” value rises from 3.49 to 7.

First: CN(C)/N=N/c1ccc(C(F)(F)F)cc1
Second: CN(C)/N=N/c1ccc(Cl)cc1
The “log(1/C)” value of the first is lower: 5.99 for the first, 6.48 for the second.

First: CN(C)/N=N/c1cccc(C(N)=O)c1
Second: CN(C)/N=N/c1cccc(NC(N)=O)c1
The “log(1/C)” value of the first is lower: 3.51 for the first, 4.19 for the second.

Compared with `CC(=O)Nc1ccc(/N=N/N(C)C)cc1`, `CN(C)/N=N/c1ccc(NC(N)=O)cc1` is lower in “log(1/C)” value: 5.83 for the first, 5.59 for the second.

First: CN(C)/N=N/c1cc(C#N)cc(C#N)c1
Second: CN(C)/N=N/c1ccc(C#N)cc1
The “log(1/C)” value of the first is lower: 3.46 for the first, 4.43 for the second.

Compared with `C=CCN(C)/N=N/c1ccc(C(N)=O)cc1`, `CN(/N=N/c1ccc(C(N)=O)cc1)C(C)(C)C` is lower in “log(1/C)” value: 4.16 for the first, 3.83 for the second.

First: Cc1cccc(/N=N/N(C)C)c1
Second: CC(=O)c1ccc(/N=N/N(C)C)cc1
The “log(1/C)” value of the first is higher: 6.44 for the first, 4.47 for the second.

Compared with `COc1cc2c(c3oc(=O)c4c(c13)CCC4=O)[C@@H]1C=CO[C@@H]1O2` [AFLATOXIN], `CN(C)/N=N/c1[nH]cnc1C(N)=O` [DACARBAZINE] is lower in “log(1/C)” value: 9.48 for the first, 3 for the second.

— ChEMBL document CHEMBL3227950, “Ames test of 1-(X-phenyl)-3,3-dialkyltriazenes. A quantitative structure-activity study” (J Med Chem, 1979)
